Assays:
L1210 [1] = test: Antitumor activity in the mice with intraperitoneal implanted L1210 lymphoid leukemia at the dose 9.2 and 14.9 mg/kg/day x 5 was determined and number of animals survived on 30 th day were reported; 0/6; format: functional, Mus musculus
In short: (§1)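 C3D2F1/J female mice (C3H/HeJ female × DBA/2J male), groups of six to eight, average weight 25 g. Inoculated ip with 1 × 10^6 L1210 ascites cells taken from DBA/2Ha donor mice bearing 3-5 day old tumors. Compounds were dissolved in 0.154 N NaOH, neutralized with 0.154 N HCl (final 0.9% NaCl), and given ip daily for 5 days from 24 h post-implant. Median survival T/C; ILS = (T/C − 1) × 100; 30-day survivors counted.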

L1210 [2] = test: Antitumor activity in mice with intraperitoneal implanted L1210 lymphoid leukemia at the dose 34.8 and 56.1 mg/kg/day x 5 was determined as weight change (g/mouse) on 8th day; format: functional
In short: (§2)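 C3D2F1/J female mice (C3H/HeJ × DBA/2J), groups of six to eight, average 25 g, inoculated ip with 1 × 10^6 L1210 ascites cells taken from DBA/2Ha donor mice carrying 3-5 day tumors. Compound dissolved in 0.154 N NaOH, then neutralized with 0.154 N HCl to give 0.9% NaCl. Given ip daily for 5 consecutive days starting 24 h after implantation. Body weight change per mouse recorded on day 8.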

L1210 [3] = test: Antitumor activity in the mice with intraperitoneal implanted L1210 lymphoid leukemia at the dose of 9.2 and 14.9 mg/kg/day x 5 was determined as mean survival of treated group compared to untreated; 9.5/9; format: functional, Mus musculus
L1210 [4] = test: Antitumor activity in the mice with intraperitoneal implanted L1210 lymphoid leukemia at the dose of 34.8 and 56.1 mg/kg/day x 5 was determined as mean survival of treated group compared to untreated; 9.5/9; format: functional, Mus musculus; in short: as §1
L1210 [5] = test: Antitumor activity in the mice with intraperitoneal implanted L1210 lymphoid leukemia at the dose 34.8 and 56.1 mg/kg/day x 5 was determined and number of animals survived on 30 th day were reported; 0/8; format: functional, Mus musculus
In short: (§3)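 Female C3D2F1/J mice (C3H/HeJ × DBA/2J), groups of six to eight, average weight 25 g. Each mouse got 1 × 10^6 L1210 ascites cells ip, taken from DBA/2Ha donor mice bearing 3-5 day tumors. Compound was dissolved in 0.154 N NaOH and neutralized with 0.154 N HCl (final 0.9% NaCl). Dosed ip daily ×5, starting 24 h after implant. Recorded body weight change on day 8, survival range, median survival and 30-day survivors. ILS = (T/C − 1) × 100.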

L1210 [6] = test: Antitumor activity in the mice with intraperitoneal implanted L1210 lymphoid leukemia at the dose 34.8 and 56.1 mg/kg/day x 5 was determined as percentage increase in the life span as compared with control tumor bearers; format: functional, Mus musculus; in short: as §3
L1210 [7] = test: Antitumor activity in the mice with intraperitoneal implanted L1210 lymphoid leukemia at the dose 34.8 and 56.1 mg/kg/day x 5 was determined as Survival time in days; Range is 8-9 days; format: functional, Mus musculus; in short: as §3
L1210 [8] = test: Antitumor activity in the mice with intraperitoneal implanted L1210 lymphoid leukemia at the dose 9.2 and 14.9 mg/kg/day x 5 was determined as percentage increase in the life span as compared with control tumor bearers; format: functional, Mus musculus; in short: as §1
L1210 [9] = test: Antitumor activity in the mice with intraperitoneal implanted L1210 lymphoid leukemia at the dose 9.2 and 14.9 mg/kg/day x 5 was determined as Survival time in days; Range is 8-10 days; format: functional, Mus musculus; in short: as §1
L1210 [10] = test: Antitumor activity in mice with intraperitoneal implanted L1210 lymphoid leukemia at the dose 9.2 and 14.9 mg/kg/day x 5 was determined as weight change (g/mouse) on 8th day; format: functional; in short: as §2

SMILES: C[C@@H]1C[C@H]2[C@@H]3CCC4=CC(=O)C=C[C@]4(C)[C@@]3(F)[C@@H](O)C[C@]2(C)[C@@]1(O)C(=O)CO.Nc1ccn([C@@H]2O[C@H](CO)[C@@H](O)[C@@H]2O)c(=O)n1
- Survivors (L1210 [1]): 0
- Weight change (L1210 [2]): -2.72 g mouse-1
- T/C (L1210 [3]): 9.5
- T/C (L1210 [4]): 8.5
- Survivors (L1210 [5]): 0
- ILS (L1210 [6]): -6%
- Survival time (L1210 [7]): 8 days
- ILS (L1210 [8]): -14%
- Survival time (L1210 [9]): 8 days
- Weight change (L1210 [10]): -4.23 g mouse-1

Reference: ChEMBL document CHEMBL1121364, “Nucleoside conjugates as potential antitumor agents. 3. Synthesis and antitumor activity of 1-(beta-D-arabinofuranosyl)cytosine conjugates of corticosteroids” (1980)
